Consider six compounds from PMC6764274 (Chemical Science, 2019).

One test has as its system HMLER cells. Put plainly: MTT cytotoxicity assay, bulk breast cancer cells. In kind it is cell-based. The conditions noted are these: read-out: HMLER IC50/nM. Background: Formazan colour is commonly taken as a measure of viable cells.
Test [1] deals with HMLER-shEcad cells. The experiment in a line: MTT cytotoxicity assay, breast CSC-enriched cells. In kind it is cell-based. The following applies: read-out: HMLER-shEcad IC50/nM.
Test [2] concerns HMLER-shEcad mammospheres. The following applies: cited from earlier work.
Test [3] concerns MCF10A spheroids. Put plainly: Non-tumorigenic spheroid formation inhibition. The following applies: IC20 value for 5 days. Type of test: cell-based. A digest of the protocol: (§1)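 HMLER-shEcad or MCF10A cells were grown as mammospheres/spheroids with test compound at its IC20 for 5 days. Spheres were assessed by inverted microscope with bright-field imaging (×20), and formation was quantified against untreated cells. SD, Student t-test.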

For test [4], the system named is HMLER-shEcad mammospheres. Put plainly: Mammosphere formation inhibition. In kind it is cell-based. The conditions noted are these: IC20 value for 5 days. A digest of the protocol:
as §1

Test [5] relates to MCF10A spheroids. The experiment in a line: Non-tumorigenic spheroid viability. In kind it is cell-based. The following applies: Homo sapiens, MCF-10A, read-out: IC50, MCF10A spheroid viability.
Test [6] concerns HMLER-shEcad cells. The conditions noted are these: read-out: HMLER-shEcad IC50/nM; 72 h incubation; cited from earlier work.
Setting [7] is: 72 h incubation, mean of three independent experiments ± SD.

Structures are written as SMILES. Read-outs that look alike come from different tables or passages of the source.

Take `Cc1cnc2c(ccc3c(C)c(C)cnc32)c1C` [3,4,7,8-Tetramethyl-1,10-phenanthroline]: the IC50 stood at 785 ± 10 nM with HMLER cells (72 h) and 720 ± 84 nM in the test on HMLER-shEcad cells [1] (72 h).

Take `N.N.[Cl][Pt][Cl]` [Cisplatin]: the IC50 was determined as 2565 ± 21 nM in the test with HMLER cells (setting [7]) and 5640 ± 304 nM with HMLER-shEcad cells [1] (setting [7]).

With `O=C(O)Cc1ccccc1Nc1c(Cl)cccc1Cl` [Diclofenac], the “effect on number or size of HMLER-shEcad mammospheres formed” value in test [2] was “does not significantly affect”.

Turning to `Cc1cnc2c(ccc3c(C)c(C)cnc32)c1C.[Cl][Mn][Cl]` [Mn(3,4,7,8-tetramethyl-1,10-phenanthroline)Cl2], the IC50 came out at 163 ± 21 nM in the test with HMLER cells (setting [7]) and 170 ± 14 nM in the test with HMLER-shEcad cells [1] (setting [7]).

As to `[Cl][Mn][Cl]` [MnCl2·4H2O], in the test on HMLER-shEcad cells [1] (setting [7]), the IC50 was found to be 7760 ± 318 nM.

With `CC[C@@H](C(=O)[C@@H](C)[C@@H](O)[C@H](C)[C@@H]1O[C@@H]([C@@H](CC)C(=O)O)CC[C@@H]1C)[C@H]1O[C@]2(C=C[C@@H](O)[C@]3(CC[C@@](C)([C@H]4CC[C@](O)(CC)[C@H](C)O4)O3)O2)[C@H](C)C[C@@H]1C` [Salinomycin], in the test with MCF10A spheroids [3], the “decrease in number of MCF10A spheroids formed” value worked out at 40%. In addition, the “decrease in number of HMLER-shEcad mammospheres formed compared to the untreated control” value in test [4] is given as 53%. For the same compound, the IC50 in the test with MCF10A spheroids [5] was 14.9 ± 0.5 µM; in the test on HMLER-shEcad cells [6], 4200 ± 400 nM.
